In ChEMBL document CHEMBL1129249, “Synthesis and activity of a novel series of 3-biarylquinuclidine squalene synthase inhibitors” (J Med Chem, 1996):
One block for each compound: values may come before it.

Tests used:
Squalene synthase = biological target: T1, Squalene synthase (Rattus norvegicus, UniProt Q02769); test: In vitro inhibition against rat microsomal squalene synthase (SS)
T1 sequence (Q02769 whole entry): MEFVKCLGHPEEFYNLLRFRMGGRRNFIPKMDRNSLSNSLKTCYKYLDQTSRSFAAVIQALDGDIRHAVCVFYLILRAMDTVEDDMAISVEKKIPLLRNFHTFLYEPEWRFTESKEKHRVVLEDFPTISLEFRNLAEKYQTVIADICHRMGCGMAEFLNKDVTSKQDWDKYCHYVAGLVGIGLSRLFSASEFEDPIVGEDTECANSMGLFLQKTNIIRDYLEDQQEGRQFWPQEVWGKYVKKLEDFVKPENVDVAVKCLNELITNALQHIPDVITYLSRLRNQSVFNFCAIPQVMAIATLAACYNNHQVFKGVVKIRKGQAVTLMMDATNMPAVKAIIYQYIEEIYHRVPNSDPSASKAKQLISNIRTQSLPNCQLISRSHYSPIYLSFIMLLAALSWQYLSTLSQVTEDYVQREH
Outline: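 Squalene synthase came from rat microsomes. Inhibition was tested in phosphate buffer. IC50 values are from duplicate determinations (n = 2).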

Rattus norvegicus = test: Inhibition of cholesterol biosynthesis from mevolanate after oral dosing to rat; assay type: functional
Outline: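 Rats were dosed orally, and cholesterol synthesis from mevalonate was then measured. ED50 (mg/kg) was derived from dose–response data and reported with 95% confidence limits.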

Structure (SMILES): c1ccc(-c2ccc(CCC3CN4CCC3CC4)cc2)cc1 (stereo unspecified)
IC50 (Squalene synthase): 5 nM

Structure (SMILES): OC1(c2ccc(-c3cnc4ccccc4c3)cc2)CN2CCC1CC2 (stereo unspecified)
IC50 (Squalene synthase): 200 nM

Structure (SMILES): CC(C)=CCC/C(C)=C/CC/C(C)=C/COCC1(O)CN2CCC1CC2 (stereo unspecified)
IC50 (Squalene synthase): 60 nM

Structure (SMILES): c1ccc(-c2ccc(C3CN4CCC3CC4)cc2)cc1 (stereo unspecified)
IC50 (Squalene synthase): 11 nM

Structure (SMILES): OC1(c2ccc(-c3ccc(F)cc3)cc2)CN2CCC1CC2 (stereo unspecified)
IC50 (Squalene synthase): 18 nM

Structure (SMILES): OC1(c2ccc(-c3ccncc3)cc2)CN2CCC1CC2 (stereo unspecified)
ED50 (Rattus norvegicus): 2.7 mg/kg
IC50 (Squalene synthase): 161 nM

Structure (SMILES): OC(c1ccc(-c2ccccc2)cc1)C1CN2CCC1CC2 (stereo in doubt; 33)
IC50 (Squalene synthase): 2500 nM

Structure (SMILES): OC1(c2cnc(-c3ccccc3)s2)CN2CCC1CC2 (stereo unspecified)
IC50 (Squalene synthase): 60 nM

Structure (SMILES): OC1(c2ccc(-c3ccccn3)cc2)CN2CCC1CC2 (stereo unspecified)
IC50 (Squalene synthase): 240 nM

Structure (SMILES): OC1(C#Cc2ccc(-c3ccccc3)cc2)CN2CCC1CC2 (stereo unspecified)
IC50 (Squalene synthase): 3 nM

Structure (SMILES): OC1(c2ccc(-c3ccc(-c4ccccc4)cc3)cc2)CN2CCC1CC2 (stereo unspecified)
IC50 (Squalene synthase): 370 nM

Structure (SMILES): OC1(c2ccc(-c3cccs3)s2)CN2CCC1CC2 (stereo unspecified)
IC50 (Squalene synthase): > 2500 nM

Structure (SMILES): OC1(c2ccc(-c3ccccc3)cc2)CN2CCC1CC2 (stereo in doubt; 2a(-))
IC50 (Squalene synthase): 121 nM

Structure (SMILES): OC1(c2ccc(C3CCCCC3)cc2)CN2CCC1CC2 (stereo unspecified)
IC50 (Squalene synthase): 190 nM

Structure (SMILES): O=S(=O)(NC1CN2CCC1CC2)c1ccc(-c2ccccc2)cc1 (stereo unspecified)
IC50 (Squalene synthase): > 2500 nM

Structure (SMILES): OC1(c2ccc(-c3cccs3)cc2)CN2CCC1CC2 (stereo unspecified)
IC50 (Squalene synthase): 40 nM

Structure (SMILES): OC1(CSc2ccc(-c3ccccc3)cc2)CN2CCC1CC2 (stereo unspecified)
IC50 (Squalene synthase): 8 nM

Structure (SMILES): C(=C/C1CN2CCC1CC2)/c1ccc(-c2ccccc2)cc1 (stereo unspecified)
IC50 (Squalene synthase): 580 nM

Structure (SMILES): OC1(c2ccc(-c3nccs3)cc2)CN2CCC1CC2 (stereo unspecified)
IC50 (Squalene synthase): 30 nM

Structure (SMILES): O=S(=O)(c1ccc(-c2ccccc2)cc1)C1CN2CCC1CC2 (stereo unspecified)
IC50 (Squalene synthase): > 2500 nM

Structure (SMILES): OC1(CCc2ccc(-c3ccccc3)cc2)CN2CCC1CC2 (stereo unspecified)
IC50 (Squalene synthase): 7 nM

Structure (SMILES): OC1(c2ccc(-c3nc4ccccc4s3)cc2)CN2CCC1CC2 (stereo unspecified)
IC50 (Squalene synthase): 6 nM

Structure (SMILES): OC1(COc2ccc(-c3ccccc3)cc2)CN2CCC1CC2 (stereo unspecified)
IC50 (Squalene synthase): 13 nM

Structure (SMILES): O=S(=O)(CC1(O)CN2CCC1CC2)c1ccc(-c2ccccc2)cc1 (stereo unspecified)
IC50 (Squalene synthase): > 2500 nM

Structure (SMILES): C(=C\C1CN2CCC1CC2)/c1ccc(-c2ccccc2)cc1 (stereo unspecified)
IC50 (Squalene synthase): 4 nM

Structure (SMILES): OC1(c2ccc(-c3ncccn3)cc2)CN2CCC1CC2 (stereo unspecified)
IC50 (Squalene synthase): 30 nM

IC50 (Squalene synthase): 18 nM
Structure (SMILES): C1=C(c2ccc(-c3ccccc3)cc2)C2CCN1CC2

Structure (SMILES): OC1(c2ccc(-c3cccnc3)cc2)CN2CCC1CC2 (stereo unspecified)
IC50 (Squalene synthase): 270 nM

Structure (SMILES): O=C(NC1CN2CCC1CC2)c1ccc(-c2ccccc2)cc1 (stereo unspecified)
IC50 (Squalene synthase): 1200 nM

Structure (SMILES): c1ccc(-c2ccc(CC3CN4CCC3CC4)cc2)cc1 (stereo unspecified)
IC50 (Squalene synthase): 27 nM

Structure (SMILES): OC1(c2ccc(-c3ccccc3)cc2)CN2CCC1CC2 (stereo in doubt; 2)
IC50 (Squalene synthase): 16 nM

Structure (SMILES): Oc1ccc(-c2ccc(C3(O)CN4CCC3CC4)cc2)cc1 (stereo unspecified)
IC50 (Squalene synthase): 132 nM

Structure (SMILES): OC1(c2cccc(-c3ccccc3)c2)CN2CCC1CC2 (stereo unspecified)
IC50 (Squalene synthase): 60 nM

Structure (SMILES): COC1(c2ccc(-c3ccccc3)cc2)CN2CCC1CC2 (stereo unspecified)
IC50 (Squalene synthase): > 2500 nM

Structure (SMILES): CC(C)=CCC/C(C)=C/CC/C(C)=C/COC1CN2CCC1CC2 (stereo unspecified)
IC50 (Squalene synthase): 70 nM

Structure (SMILES): OC1(c2ccccc2)CN2CCC1CC2 (stereo unspecified)
IC50 (Squalene synthase): > 2500 nM

Structure (SMILES): OC1(c2ccc(-c3ccccc3)cc2)CN2CCC1CC2 (stereo in doubt; 2a(+))
IC50 (Squalene synthase): 7 nM

Structure (SMILES): [O-][S+](CC1(O)CN2CCC1CC2)c1ccc(-c2ccccc2)cc1 (stereo unspecified)
IC50 (Squalene synthase): > 2500 nM

Structure (SMILES): OC(c1ccc(-c2ccccc2)cc1)C1CN2CCC1CC2 (stereo in doubt; 32)
IC50 (Squalene synthase): 2500 nM

Structure (SMILES): OC1(c2ccc(C3OCCCO3)cc2)CN2CCC1CC2 (stereo unspecified)
IC50 (Squalene synthase): > 2500 nM
